From PubChem BioAssay
Compounds with a hit are over-represented: about 2.5% of the library has one in this group of screens.
ADAM17 inh: ADAM17 inhibitors, primary screen, biochemical, QFRET; Disintegrin and metalloproteinase domain-containing protein 17 (Homo sapiens), P78536; recombinant ADAM17, EDANS/DABCYL FRET peptide cleavage; inhibition, % at 6.95 µM; 370,000 tested, 0.83% active;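 active = inhibition above the mean of compounds lying between control limits plus 3 SD, set per campaign, cut at about 8.5% in these data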;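 note: 0% = DMSO-only wells as the low control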
NR2E3 ag-1: inhibitors of NR2E3-RetCOR corepressor binding, primary screen, NR2E3 agonist project, biochemical, TR-FRET, GST-NR2E3, biotin-RetCOR | inhibition of corepressor binding, % at 4.78 µM | Photoreceptor-specific nuclear receptor (Homo sapiens), Q9Y5X4 | 1536-well | 320,000 tested, 0.12% active;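 active = percent inhibition above the cutoff of mean plus 3 SD of all tested compounds, set per screening campaign, cut at about 20% in these data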;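 note: 0% = DMSO wells and 100% = biotin wells as full block of FRET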
Target sequence (Q9Y5X4 whole entry, looked up): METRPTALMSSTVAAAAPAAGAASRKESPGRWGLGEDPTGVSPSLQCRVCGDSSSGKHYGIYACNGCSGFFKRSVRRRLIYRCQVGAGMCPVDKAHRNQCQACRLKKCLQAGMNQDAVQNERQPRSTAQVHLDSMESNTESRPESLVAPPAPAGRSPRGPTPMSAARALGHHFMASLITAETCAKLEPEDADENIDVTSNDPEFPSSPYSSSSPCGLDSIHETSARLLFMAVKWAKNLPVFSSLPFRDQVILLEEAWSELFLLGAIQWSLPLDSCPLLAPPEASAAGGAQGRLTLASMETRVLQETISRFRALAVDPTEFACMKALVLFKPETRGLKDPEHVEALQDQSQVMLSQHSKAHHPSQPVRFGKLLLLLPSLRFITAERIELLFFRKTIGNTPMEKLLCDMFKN
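Test system – NR2E3–RetCOR corepressor complex · Quantity – NR2E3 fusion 1.35 nM · Buffer or medium – Tris pH 7.5 · Incubation – Compound–protein incubation for 5 h at 4 °C · Technique – TR-FRET, Eu(K)-anti-GST donor, streptavidin-D2 acceptor, ex 340, em 617/671 nm · Evaluation – percent inhibition of 671/617 nm emission ratio versus biotin and DMSO controls · Plate – 1536-well format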
KLK7 zymogen act: proKLK7 zymogen activators, primary screen, biochemical, fluorescence intensity | Kallikrein-7 (Homo sapiens), P49862 | AID 652039, 2013 | purified proKLK7, EDANS-DABCYL substrate fluorescence; 100% is mature enzyme control, 0% vehicle | activation, % at 7 µM | 370,000 tested, 0.9% active;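 active = activation above the mean of all tested compounds plus 3 SD, computed per campaign excluding outliers beyond control limits, cut at about 13% in these data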
ADAM10 inh: human ADAM10 inhibitors, primary screen, biochemical, QFRET, HTS. inhibition, % at 7 µM. AID 720582, 2013. Disintegrin and metalloproteinase domain-containing protein 10 (Homo sapiens), O14672. recombinant ADAM10, EDANS/DABCYL FRET peptide cleavage, 3 h. 370,000 tested, 0.62% active;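 active = inhibition above a per-campaign cutoff equal to the mean of compounds falling between control-based bounds plus 3 SD, cut at about 20% in these data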;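 note: 0% = DMSO wells while the 100% control is not disclosed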
JMJD2C inh: inhibitors of GASC-1 histone demethylase, primary screen, biochemical, fluorescence, DELFIA europium. GST-JMJD2C(1-420) H3K9me3 demethylation. 330,000 tested, 0.069% active. inhibition, % at 2.35 µM. Lysine-specific demethylase 4C (Homo sapiens), Q9H3R0;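 active = more than half of a compound's replicate wells show inhibition beyond 50%, single wells judged on their own value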;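 note: signal counts dimethyl H3K9 product captured on neutravidin plate; 0% = median of DMSO wells and 100% = 0.3 times that DMSO median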
NR2E3 ag-2: NR2E3 agonists in two-hybrid cells, primary screen, cell-based, luminescence, CHO-S, Gal4-NCOR/VP16-NR2E3; Photoreceptor-specific nuclear receptor (Homo sapiens), Q9Y5X4; luciferase; inhibition of corepressor binding, % at 3.98 µM; 360,000 tested, 0.35% active;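 active = inhibition above the mean of all tested compounds plus 3 SD, cut at about 70% in these data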;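 note: 0% = DMSO with NR2E3 transfected cells and 100% = cells lacking NR2E3 construct; higher means lower luciferase signal from less NR2E3 corepressor binding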
ADAM10 confirm: human ADAM10 inhibitors, confirmation, biochemical, QFRET, triplicate | shares compounds with ADAM10 inh | inhibition, % at 6.95 µM | 2,100 tested, 1% active | AID 743208, 2013 | ADAM10 QFRET peptide cleavage, EDANS fluorescence;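 active = inhibition above about 20% chosen separately for each screening run, limit read from the data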;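 note: 0% = DMSO wells and 100% = marimastat wells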
ADAM17 ctr: ADAM17 inhibitors, counter-screen for ADAM10 exosite inhibitor project, biochemical, QFRET, high throughput | shares compounds with ADAM10 inh | ADAM17 QFRET peptide cleavage, EDANS fluorescence | inhibition, % at 6.95 µM | 2,100 tested, 0.5% active | AID 743214, 2013;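 active = mean triplicate inhibition above the solvent-only control wells' mean plus 3 SD, cut at about 12% in these data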;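 note: 0% = DMSO wells and 100% = marimastat wells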
ADAM10 ctr: ADAM10 inhibitors, counter-screen for ADAM17 exosite inhibitor project, biochemical, FRET, human ADAM10; shares compounds with ADAM17 inh; recombinant ADAM10, EDANS/DABCYL FRET peptide cleavage, 3 h; inhibition, % at 6.95 µM; 2,900 tested, 47% active; AID 743256, 2014;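 active = mean inhibition over the triplicate runs exceeds the activity threshold set in the earlier primary screen, cut at about 20% in these data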;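 note: 0% = DMSO wells and 100% = marimastat wells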
ADAM17 confirm: ADAM17 inhibitors, hit retest, confirmation, biochemical, QFRET peptide cleavage | shares compounds with ADAM17 inh | recombinant ADAM17, EDANS/DABCYL QFRET peptide cleavage | inhibition, % at 6.95 µM | 2,900 tested, 65% active | AID 743257, 2014;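 active = mean inhibition across replicates above the hit cutoff set in the primary screen, cut at about 8.5% in these data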;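 note: 0% = DMSO wells and 100% = marimastat wells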
Active calls of the source: *; i = inactive; . = not tested or not shown.

SMILES | ADAM17 inh | NR2E3 ag-1 | KLK7 zymogen act | ADAM10 inh | JMJD2C inh | NR2E3 ag-2 | ADAM10 confirm | ADAM17 ctr | ADAM10 ctr | ADAM17 confirm
CN(C)C(=O)CCc1nc(-c2ccc(C(C)(C)C)cc2)no1 | 2.4 | 0.6 | -0.4 | 8.4 | 3.9 | 69.7 | . | . | . | .
Cc1ccc(OCCN(C)C(=O)C2CCC(=O)N(CCCN3CCCC3=O)C2)cc1 (stereo not drawn) | -4.3 | 1.7 | -0.5 | 0.7 | -10.2 | -2.4 | . | . | . | .
Cc1ccc(NC(=O)COC(=O)CC2CC3CCC2C3)cc1S(=O)(=O)N1CCOCC1 (stereo not drawn) | 12.4* | . | 0.2 | 23.3* | -2.2 | 3.1 | 0.9 | 0.2 | 10.6 | 8.0
CC(C)(C)OC(=O)NCCCC[C@H](NC(=O)c1nc[nH]c1C(=O)NCC(=O)OCc1ccccc1)C(=O)OC(C)(C)C | 11.1* | 0.6 | 0.4 | 23.7* | 0.4 | 16.5 | 2.0 | 0.1 | 24.9* | 17.9*
CN1CCC(N[C@@H](Cc2ccccc2)C(=O)NCC(c2ccccc2)c2ccccc2)(C(=O)NC2CCCCC2)CC1 | 2.9 | . | . | 6.6 | . | . | . | . | . | .
CCCn1nc2cc(C(=O)NCc3ccc4c(c3)OCO4)ccc2c1OCC | -236.9 | 2.4 | -4.9 | i | -4.9 | 18.9 | . | . | . | .
Cc1cc(C)cc(-n2c(SC(C)C(=O)NCc3ccc4c(c3)OCO4)nc3ccccc3c2=O)c1 (stereo not drawn) | 10.6* | -1.5 | 0.3 | 22.7* | -35.4 | -7.0 | 1.8 | 0.8 | 19.5 | 11.3*
O/N=C(\Cn1ccnc1)c1ccccc1 | 0.0 | . | -0.5 | 6.3 | . | 4.2 | . | . | . | .
C[C@H](CO)N1C[C@H](C)[C@@H](CN(C)Cc2ccc(C(=O)O)cc2)Oc2c(NC(=O)C3CC3)cccc2C1=O | -2.0 | . | 0.0 | -19.1 | 20.8 | -17.6 | . | . | . | .
CC(C)(C)OC(=O)[C@H](Cc1ccccc1)NC(=O)c1nc[nH]c1C(=O)NC1CCN(C(=O)OC(C)(C)C)CC1 | 10.5* | -1.2 | 0.6 | 23.7* | -19.3 | -24.3 | 4.7 | 0.8 | 49.9* | 22.6*
COC(=O)[C@]12C[C@H](CC(=O)NCc3cccc(C(F)(F)F)c3)C(=O)N(Cc3ccco3)C1=C[C@H](C(C)(C)C)O[C@@H]2C | 10.0* | . | -0.2 | 21.9* | . | . | 5.9 | 1.0 | 41.6* | 20.9*
CSc1ccccc1OCc1cc(C(=O)N2CCN(c3ccccc3)CC2C)no1 (stereo not drawn) | 4.1 | -1.3 | -0.7 | 2.2 | -8.7 | -83.3 | . | . | . | .
CCCSCCCNC(=O)Cn1nc(CC)n2c(cc3c(OC)cccc32)c1=O | -52.2 | -0.6 | -0.4 | -227.1 | 0.9 | -34.5 | . | . | . | .
Cc1ccc(C(=O)Oc2cccc(NC(=O)c3ccccc3)c2)cc1C | 13.0* | 3.7 | -0.2 | 24.8* | 0.4 | -14.0 | 9.0 | 2.4 | 23.8* | 14.0*
